The values below come from ChEMBL document CHEMBL1154009, “Identification, synthesis and SAR of amino substituted pyrido[3,2b]pyrazinones as potent and selective PDE5 inhibitors” (Bioorg Med Chem Lett, 2009).

Data set [1] has as its target cGMP-specific 3',5'-cyclic phosphodiesterase (Homo sapiens, UniProt O76074). Nature of the data set: Inhibition of PDE5.
Data set [2] in a line: Inhibition of PDE6.
The nature of data set [3]: Inhibition of PDE11.
Data set [4] in a line: Selectivity ratio of IC50 for PDE6 to IC50 for PDE5.
Data set [5] is described as follows: Aqueous solubility at pH 7.4. It counts as physicochemical. To be noted: aqueous medium.
The nature of data set [6]: Selectivity ratio of IC50 for PDE11 to IC50 for PDE5.
Data set [7] is described as follows: Half life in Sprague-Dawley rat at 2 mg/kg, po and 2mg/kg, iv. It counts as ADME, organism-based. The arrangement: dose 2 mg/kg, route oral. To be noted: in vivo. The gist of the method: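 Sprague Dawley rats (n = 3) dosed IV at 2 mpk in 70% PEG400/20% 0.05 M citrate buffer/10% ethanol, pH 5.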

`O=c1c(NCCN2CCOCC2)nc2ccc(-c3ccc(F)cc3)nc2n1CC1CCCCC1`: the IC50 (usually the concentration needed to halve the response being measured) in data set [1] was 0.0046 µM; in data set [2], 0.24 µM; in data set [3], 0.405 µM. The Ratio IC50 in data set [4] is more than 100.

With `CCCOCCn1c(=O)c(NCCN2CCOCC2)nc2ccc(-c3ccc(=O)[nH]c3)nc21`, half-maximal inhibition in data set [1] (IC50) required 0.534 µM.

As to `CCCOCCn1c(=O)c(NCCN2CCOCC2)nc2ccc(-c3c(C)noc3C)nc21`, the IC50 in data set [1] is 0.0365 µM; in data set [2] it was 1.98 µM; in data set [3], more than 2 µM.

Regarding `COc1ccc(-c2ccc3nc(NCC(=O)N(C)C)c(=O)n(CC4CCCCC4)c3n2)cn1`, the IC50 in data set [1] came out at 0.0003 µM; in data set [2], 0.072 µM; in data set [3], 0.0077 µM.

With `CN(C)C(=O)CNc1nc2ccc(-c3ccc(F)cc3)nc2n(CC2CCCCC2)c1=O`, the IC50 in data set [1] is 0.0035 µM; in data set [2] it was more than 2 µM; in data set [3], 0.0909 µM.

For the molecule `COc1ccc(-c2ccc3nc(NCCN4CCOCC4)c(=O)n(CC4CCCCC4)c3n2)cn1`, the IC50 in data set [1] is 0.0004 µM; in data set [2], 0.0252 µM; in data set [3], 0.0059 µM. Besides, in data set [5], the solubility (as a rule, the concentration that dissolves in the medium under given conditions) was less than 3 µM.

With `Nc1nc2ccc(-c3ccc(F)cc3)nc2n(CC2CCCCC2)c1=O`, the IC50 in data set [1] worked out at 0.0285 µM; in data set [2] it was 0.114 µM; in data set [3] it was 0.145 µM.

Turning to `CCCOCCn1c(=O)c(NCC(=O)N(C)C)nc2ccc(-c3ccc(OC)nc3)nc21`, the IC50 worked out at 0.0145 µM in data set [1], 1.19 µM in data set [2] and 1.21 µM in data set [3]. Also, the Ratio IC50 in data set [4] is more than 100; in data set [6] it was more than 600.

`CCCCCN1C(=O)CN(C)c2ncc(-c3ccc(F)c(F)c3)cc21`: the IC50 in data set [1] is 0.043 µM; in data set [2] it was 1.16 µM; in data set [3] it was more than 2 µM.

In the case of `O=c1c(NCC2CCOCC2)nc2ccc(-c3ccc(F)cc3)nc2n1CC1CCCCC1`, the IC50 in data set [1] was 0.003 µM; in data set [2] it was 0.459 µM; in data set [3], 0.324 µM. Moreover, the Ratio IC50 in data set [4] was more than 100.

As for `O=c1c(NCC2CCOCC2)nc2ccc(-c3ccc(O)nc3)nc2n1CC1CCCCC1`, the IC50 came to 0.0029 µM in data set [1], 0.112 µM in data set [2] and 0.0792 µM in data set [3].

Regarding `O=c1c(NCc2cccnc2)nc2ccc(-c3ccc(F)cc3)nc2n1CC1CCCCC1`, the IC50 in data set [1] stood at 0.0134 µM; in data set [2], 0.871 µM; in data set [3], 0.558 µM.

In the case of `O=c1c(NCC2CCOCC2)nc2ccc(-c3ccc(F)cc3)nc2n1Cc1ccccn1`, the IC50 in data set [1] turned out to be 0.0203 µM; in data set [2], 0.92 µM; in data set [3], 0.97 µM.

For `COc1ccc(Cn2c(=O)c(NCCN3CCOCC3)nc3ccc(-c4ccc(F)c(F)c4)nc32)cc1`, the IC50 in data set [1] was 0.002 µM; in data set [2] it was 0.0116 µM; in data set [3], 0.482 µM. Moreover, the Ratio IC50 in data set [6] came to 100.

Turning to `COc1ccc(Cn2c(=O)c(NCCN3CCOCC3)nc3ccc(-c4ccc(F)cc4)nc32)cc1`, the values for the IC50 in data set [1], in data set [2] and in data set [3] were 0.0013 µM, 0.0101 µM and 0.345 µM, respectively. In addition, the Ratio IC50 in data set [6] was found to be 100.

`CCOCCn1c(=O)c(NCC2CCOCC2)nc2ccc(-c3ccc(F)cc3)nc21` showed an IC50 in data set [1] of 0.149 µM.

As to `COc1ncc(-c2ccc3nc(NCC4CCOCC4)c(=O)n(CC4CCCCC4)c3n2)cn1`, the IC50 in data set [1] came out at 0.0003 µM; in data set [2] it was 0.0363 µM; in data set [3], 0.0082 µM.

As to `O=c1c(NCCN2CCOCC2)nc2ccc(-c3ccc(F)c(F)c3)nc2n1CC1CCCCC1`, the IC50 in data set [1] was 0.0016 µM; in data set [2], 0.195 µM; in data set [3], 0.213 µM. In addition, the Ratio IC50 in data set [4] was more than 100.

In turn, `CC(C)Cn1c(=O)c(NCC2CCOCC2)nc2ccc(-c3ccc(F)cc3)nc21` had an IC50 in data set [1] of 0.224 µM.

Take `CCCn1ccc(=O)c2c(N)nc(-c3ccccc3)cc21`: the IC50 in data set [1] amounted to 0.051 µM; in data set [2] it was 0.006 µM.

Consider `COc1ccc(Cn2c(=O)ccc3ccc(-c4ccncc4)cc32)cc1`, for which the IC50 in data set [1] was 0.025 µM; in data set [2], 0.15 µM; in data set [3] it was 0.041 µM.

Take `CCCOCCn1c(=O)c(NCCN2CCOCC2)nc2ccc(-c3cnc(OC)nc3)nc21`: the IC50 in data set [1] is 0.0267 µM; in data set [2], more than 2 µM; in data set [3], more than 2 µM.

As for `Cc1noc(C)c1-c1ccc2nc(NCCN3CCOCC3)c(=O)n(CC3CCCCC3)c2n1`, the IC50 in data set [1] is 0.001 µM; in data set [2] it was 0.0416 µM; in data set [3], 0.286 µM.

On to `O=c1c(NCC2CCOCC2)nc2ccc(-c3ccc(F)cc3)nc2n1Cc1cc(F)cc(F)c1`, for which the IC50 in data set [1] came out at 0.0027 µM; in data set [2], 0.91 µM; in data set [3] it was 0.39 µM.

Turning to `CCCOCCn1c(=O)c(NCC2CCOCC2)nc2ccc(-c3ccncc3)nc21`, the IC50 in data set [1] was 0.0339 µM; in data set [2], 1.17 µM; in data set [3], more than 2 µM.

On to `O=c1c(NCC2CCOCC2)nc2ccc(-c3ccc(F)cc3)nc2n1Cc1cccnc1`, for which the IC50 in data set [1] was 0.0025 µM; in data set [2], 0.375 µM; in data set [3], 0.474 µM.

`CCCOCCn1c(=O)c(NCCN2CCOCC2)nc2ccc(-c3ccc(F)cc3)nc21`: the IC50 in data set [1] was 0.0333 µM; in data set [2] it was 1.85 µM; in data set [3], more than 2 µM.

As to `O=c1c(NCC2CCOCC2)nc2ccc(-c3ccncc3)nc2n1CC1CCCCC1`, the IC50 amounted to 0.0009 µM in data set [1], 0.0335 µM in data set [2] and 0.0365 µM in data set [3].

On to `CCCOCCn1c(=O)c(NCC2CCOCC2)nc2ccc(-c3ccc(OC)nc3)nc21`, for which the IC50 in data set [1] is 0.0023 µM; in data set [2], 0.35 µM; in data set [3] it was 1.23 µM. The Ratio IC50 in data set [4] was more than 100; in data set [6] it was more than 600.

In the case of `COc1ccc(-c2ccc3nc(NCC4CCOCC4)c(=O)n(CC4CCCCC4)c3n2)cn1`, the IC50 in data set [1] worked out at 0.0003 µM; in data set [2], 0.032 µM; in data set [3], 0.0081 µM.

In the case of `CC(C)OCCn1c(=O)c(NCCN2CCOCC2)nc2ccc(-c3ccc(F)c(F)c3)nc21`, the IC50 is 0.0525 µM in data set [1], 0.979 µM in data set [2] and 1.66 µM in data set [3].

Consider `CCCOCCn1c(=O)c(NCCN2CCOCC2)nc2ccc(-c3ccc(OC)nc3)nc21`, for which the IC50 in data set [1] turned out to be 0.0024 µM; in data set [2], 0.317 µM; in data set [3], 1.54 µM. In addition, the Ratio IC50 in data set [4] was more than 100; in data set [6] it was more than 600. For the same molecule, the half-life – broadly, the time in which the quantity being followed falls by half – in data set [7] is 3 h.

`CCCOCCn1c(=O)c(NCC2CCOCC2)nc2ccc(-c3ccc(F)cc3)nc21`: the IC50 in data set [1] was 0.0224 µM; in data set [2], more than 2 µM; in data set [3], more than 2 µM.
